Values after ≈ are worked out from the molar mass of the structure shown.
Legend:
[1] = target: Prostaglandin G/H synthase 1 (Homo sapiens, UniProt P23219); test: Inhibition of COX-1 (unknown origin)
[2] = target: T1, Prostaglandin G/H synthase 2 (Homo sapiens, UniProt P35354); test: Inhibition of COX-2 (unknown origin)
T1 sequence (P35354 whole entry): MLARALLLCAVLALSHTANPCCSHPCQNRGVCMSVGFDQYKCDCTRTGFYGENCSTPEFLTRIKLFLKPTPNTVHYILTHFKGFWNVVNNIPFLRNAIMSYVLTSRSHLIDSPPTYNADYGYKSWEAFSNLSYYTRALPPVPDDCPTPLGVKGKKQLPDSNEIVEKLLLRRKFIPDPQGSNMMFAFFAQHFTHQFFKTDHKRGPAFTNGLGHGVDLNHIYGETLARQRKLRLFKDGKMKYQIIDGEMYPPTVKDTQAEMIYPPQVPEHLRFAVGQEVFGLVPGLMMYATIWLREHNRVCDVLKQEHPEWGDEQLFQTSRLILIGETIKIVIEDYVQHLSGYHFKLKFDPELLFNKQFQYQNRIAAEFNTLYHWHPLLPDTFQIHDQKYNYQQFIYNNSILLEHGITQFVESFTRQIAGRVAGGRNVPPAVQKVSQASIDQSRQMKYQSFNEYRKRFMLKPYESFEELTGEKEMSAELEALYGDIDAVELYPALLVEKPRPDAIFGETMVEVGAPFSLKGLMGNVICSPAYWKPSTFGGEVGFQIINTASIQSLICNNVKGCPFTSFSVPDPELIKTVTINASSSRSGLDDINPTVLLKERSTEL
Method in brief: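 Percent COX-2 inhibition was measured at several compound concentrations. Mefenamic acid served as the reference standard.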

[3] = Antioxidant activity assessed as DPPH free radical scavenging activity in iron free medium; assay type: functional

Prostaglandin G/H synthase 1, sequence (P23219 whole entry): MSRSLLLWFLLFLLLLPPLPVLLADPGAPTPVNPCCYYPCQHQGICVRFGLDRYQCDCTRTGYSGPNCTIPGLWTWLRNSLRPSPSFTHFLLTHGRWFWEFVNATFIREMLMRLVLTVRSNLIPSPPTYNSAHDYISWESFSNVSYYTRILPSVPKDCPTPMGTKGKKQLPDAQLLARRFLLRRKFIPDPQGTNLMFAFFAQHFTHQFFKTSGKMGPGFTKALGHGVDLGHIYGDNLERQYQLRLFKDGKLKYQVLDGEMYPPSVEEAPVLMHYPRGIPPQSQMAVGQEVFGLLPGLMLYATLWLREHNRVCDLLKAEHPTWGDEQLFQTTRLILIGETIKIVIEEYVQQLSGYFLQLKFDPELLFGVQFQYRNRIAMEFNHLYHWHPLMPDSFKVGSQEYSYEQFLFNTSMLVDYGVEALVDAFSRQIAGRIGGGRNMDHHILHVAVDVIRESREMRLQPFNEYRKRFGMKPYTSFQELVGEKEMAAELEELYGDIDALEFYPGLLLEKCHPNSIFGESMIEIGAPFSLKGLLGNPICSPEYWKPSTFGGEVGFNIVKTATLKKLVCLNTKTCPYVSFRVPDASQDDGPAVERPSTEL

Row | SMILES | IC50 [1] [µM] | IC50 [2] [µM] | IC50 [3] [µg/mL]
1 | O=c1cc(CSc2nnc(CSc3nc4ccccc4o3)o2)c2ccc3ccccc3c2o1 | 919 | 27.1 | 23.71 (≈ 50.1 µM)
2 | O=c1cc(CSc2nnc(CSc3nc4ccccc4o3)o2)c2c(ccc3ccccc32)o1 | 226 | 51.9 | 45.86 (≈ 96.8 µM)
3 | O=c1cc(CSc2nnc(CSc3nc4cc(Cl)ccc4o3)o2)c2c(ccc3ccccc32)o1 | 642 | 34.8 | 26.78 (≈ 52.7 µM)
4 | O=c1cc(CSc2nnc(CSc3nc4cc(Cl)ccc4o3)o2)c2ccc3ccccc3c2o1 | 558 | 22.3 | 23.95 (≈ 47.1 µM)
5 | Cc1cc(C)c2c(CSc3nnc(CSc4nc5cc(Cl)ccc5o4)o3)cc(=O)oc2c1 | 505 | 27.2 | 26.98 (≈ 55.5 µM)
6 | COc1ccc2oc(=O)cc(CSc3nnc(CSc4nc5cc(Cl)ccc5o4)o3)c2c1 | 1180 | 91.3 | 52.85 (≈ 108 µM)
7 | Cc1ccc2oc(=O)cc(CSc3nnc(CSc4nc5cc(Cl)ccc5o4)o3)c2c1 | 437 | 115 | 48.69 (≈ 103 µM)
8 | O=C1O[C@H]([C@@H](O)CO)C(O)=C1O [ASCORBIC ACID] | – | – | 25.74 (≈ 146 µM)
9 | Cc1cccc(Nc2ccccc2C(=O)O)c1C [MEFENAMIC ACID] | 772 | 104 | –

Second part, the compound after the results:

Row | IC50 [1] [µM] | IC50 [2] [µM] | IC50 [3] [µg/mL] | SMILES
10 | 1120 | 55.4 | 33.41 (≈ 74 µM) | Cc1cc(C)c2c(CSc3nnc(CSc4nc5ccccc5o4)o3)cc(=O)oc2c1
11 | 562 | 45.6 | 24.04 (≈ 54.9 µM) | Cc1ccc2oc(=O)cc(CSc3nnc(CSc4nc5ccccc5o4)o3)c2c1
12 | 230 | 72.6 | 63.09 (≈ 139 µM) | COc1ccc2oc(=O)cc(CSc3nnc(CSc4nc5ccccc5o4)o3)c2c1
13 | 308 | 29 | 27.73 (≈ 58.8 µM) | Cc1ccc2c(CSc3nnc(CSc4nc5cc(Cl)ccc5o4)o3)cc(=O)oc2c1
14 | 199 | 54.3 | 49.87 (≈ 114 µM) | Cc1ccc2c(CSc3nnc(CSc4nc5ccccc5o4)o3)cc(=O)oc2c1

— ChEMBL document CHEMBL4819139, “Green synthesis of therapeutically active 1,3,4-oxadiazoles as antioxidants, selective COX-2 inhibitors and their in silico studies” (Bioorg Med Chem Lett, 2021)
